Most compounds without a hit are left out; they make up all but 2.1% or so of the library.
ARNT TACC3 PPI: disruptors of human ARNT/TACC3 interaction; Q9Y6A5; AlphaScreen His-ARNT PAS-B/GST-TACC3 binding, luminescence; TACC3 fragment carries E629A point mutation; inhibition, % at 9.99 µM; hit rate 0.66% among 390,000; AID 623870;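 active = mean inhibition of replicates at least 50% and at least half of replicates each reaching 50%; inconclusive = half or more replicates reach 50% but mean below 50%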;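 note: 0% = complete ARNT plus TACC3 wells and 100% = ARNT alone without TACC3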
MLL AF4-AF9 inh: MLL-AF4/AF9 protein interaction inhibition; AlphaScreen, biotin-AF4 peptide binding to FLAG-AF9; inhibition, % at 10 µM; hit rate 0.47% among 350,000;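 active = every replicate reaching a set inhibition limit, whatever the replicate mean, cut at about 25% in these data; inconclusive = mean inhibition reaches that limit but some replicates miss it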;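 note: 0% = plate neutral control median and 100% = total signal loss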
FGF22 binding-1: shifts melting point of recombinant human FGF22 | hit rate 1.5% among 340,000 | AID 651658 | recombinant FGF22 thermal shift, SYPRO orange fluorescence; percent of sucrose octasulfate shift, DMSO zero | activity (Tm shift, normalised), % at 9.99 µM;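 active = mean Tm shift, scaled 0 neutral to 100 positive control, at about 1.3% or above, every replicate too, limit read from the data; inconclusive = no clear call, values can overlap the other calls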
Target sequence (Q9HCT0 whole entry, looked up): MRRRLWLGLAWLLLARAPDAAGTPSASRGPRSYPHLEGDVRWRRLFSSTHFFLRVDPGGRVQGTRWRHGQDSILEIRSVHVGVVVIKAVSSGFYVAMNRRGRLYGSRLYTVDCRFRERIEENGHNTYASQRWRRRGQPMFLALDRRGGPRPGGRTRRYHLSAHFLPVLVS
FN deposit inh: fibronectin deposition inhibition. AH1F fibroblasts, Alexa488-fibronectin deposition fluorescence, overnight. inhibition, % at 12.6 µM. hit rate 0.086% among 350,000. AID 743247;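 active = mean inhibition across replicates of 30% or more, regardless of how many single replicates reach that level; inconclusive = mean under 30% yet at least half of replicates reach 30%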;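 note: positive control wells lacked labelled fibronectin entirely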
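Schedule: 1 h cell adhesion before compound, then overnight fibronectin incubation; test system: AH1F fibroblast monolayer depositing Alexa488-labelled fibronectin into matrix; quantity: 10000 AH1F cells per well; probe or stimulus: fluorescent fibronectin at 24 nM final; signal: fluorescence, ex 485 nm, em 525 nm; evaluation: percent inhibition as loss of matrix-bound fibronectin fluorescence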
ERp5 block: blocks human ERp5 reductase activity on insulin; ERp5 insulin aggregation, absorbance 650 nm, 90 min; inhibition, % at 9.99 µM; hit rate 0.05% among 350,000; AID 651711;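 active = mean replicate inhibition above about 25%, with every replicate also reaching it, limit read from the data, passing the limit was not always enough; inconclusive = only one of those two criteria met; inactive = neither criterion met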
PDI inh: blocks human protein disulfide isomerase activity; P07237; PDI insulin aggregation turbidity, A650, 90 min; inhibition, % at 10 µM; hit rate 0.052% among 350,000;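 active = mean inhibition across replicates of 30% or more, whatever share of single replicates reach that level; inconclusive = mean inhibition below 30% while every single replicate reaches 30%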
Target sequence (P07237 whole entry, looked up): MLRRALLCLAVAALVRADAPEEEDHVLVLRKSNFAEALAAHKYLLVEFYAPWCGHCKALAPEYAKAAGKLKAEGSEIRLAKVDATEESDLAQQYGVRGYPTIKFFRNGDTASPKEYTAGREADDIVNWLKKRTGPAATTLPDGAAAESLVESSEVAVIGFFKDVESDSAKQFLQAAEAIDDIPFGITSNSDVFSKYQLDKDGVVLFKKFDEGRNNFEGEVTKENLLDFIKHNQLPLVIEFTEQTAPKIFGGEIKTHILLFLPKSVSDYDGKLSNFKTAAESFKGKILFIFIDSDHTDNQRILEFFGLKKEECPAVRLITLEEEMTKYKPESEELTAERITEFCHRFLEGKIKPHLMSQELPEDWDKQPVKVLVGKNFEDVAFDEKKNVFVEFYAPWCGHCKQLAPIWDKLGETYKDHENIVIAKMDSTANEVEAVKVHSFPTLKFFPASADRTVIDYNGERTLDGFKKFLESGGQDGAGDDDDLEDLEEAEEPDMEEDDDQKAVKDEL
FGF22 binding-2: binders of human FGF22 by thermal shift | shares compounds with FGF22 binding-1 | recombinant FGF22 thermal shift, SYPRO orange fluorescence | thermal shift activity, °C (ΔTm) at 38 µM | hit rate 2% among 1,000;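 active = fitted rise in melting shift crosses a set limit at or below the top valid dose tested; inconclusive = flat fit at mid-level activity, or a poor quality fit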
FGF22 TSA: FGF22 (human) binding by thermal shift; AID 743017; Thermal shift assay, SYPRO orange, melting temperature shift; Tm shift (activity), % at 38 µM; shares compounds with FGF22 binding-1; 50 tested, under 10 active;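 active = compounds whose fitted dose curve of melting temperature shift rises past a set threshold within the tested doses; inconclusive = flat curve at moderate activity, or poor curve fit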
SYPRO no-protein: shows thermal shift signal without protein, FGF22 counter-screen; shares compounds with FGF22 binding-1; AC50, µM (doses to about 38 µM); hit rate 2% among 1,000; compound-only SYPRO orange thermal shift counter-screen, no protein; AID 743019;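 active = rising signal whose fitted curve reaches the 0.54 level within the top valid dose, showing a melting point, actives reach about 13 µM in these data; inactive = the rest, including activity in the opposite direction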; note: value is where the raw curve crosses a fixed level and not half-maximal
* hit, by the source's call; i = inactive; ? = inconclusive; nt = no result given; [ ] = remark or other dose.

SMILES	ARNT TACC3 PPI	MLL AF4-AF9 inh	FGF22 binding-1	FN deposit inh	ERp5 block	PDI inh	FGF22 binding-2	SYPRO no-protein	others
CCNC(=O)Nc1ccc2c(c1)C(=O)N(C)[C@H]1CC[C@H](CC(=O)NCc3ccc(F)cc3)O[C@H]1CO2	-22.7	-1.6	28.2*	-19.1	0.5	nt	-0.024	i
CO[C@H]1CC[C@H]2CCN(C)C(=O)[C@@H](C)N(C)C(=O)c3cc(C#N)ccc3OC[C@H]1O2	0.0	1.6	0.1	-4.4	-1.2	nt	nt	nt
CC(=O)N1CC(=O)N2[C@H](CO)[C@@H](c3ccc(-c4ccc(C#N)cc4)cc3)[C@H]2C1	nt	-2.5	nt	nt	1.8	nt	nt	nt
CCN1CCN(C2=C(NS(=O)(=O)c3ccc(NC(C)=O)cc3)C(=O)c3ccccc3C2=O)CC1	11.9	4.5	0.0	-1.5	1.8	3.2	nt	nt
C[C@@H]1CN([C@@H](C)CO)S(=O)(=O)c2ccc(C3=CCCC3)cc2O[C@@H]1CN(C)C(=O)C1CCCCC1	-4.0	-0.3	1.5*	nt	-2.3	nt	-0.032	i
O=C(C[C@@H]1CC[C@@H]2[C@H](COC[C@H](O)CN2S(=O)(=O)c2cccc(Cl)c2)O1)Nc1ccc(-c2ccccc2)cc1	11.5	-1.1	-0.3	-2.2	0.0	nt	nt	nt
Cc1nc2c(C)cccc2cc1C(=O)N/N=C/c1ccc(O)cc1	6.8	1.6	2.2*	6.3	3.4	10.8	-0.391	i
CC(=O)c1ccc(NS(=O)(=O)c2ccc(N)cc2)cc1	-6.1	-0.8	25.1*	4.5	-2.3	13.0	-0.036	i
CCCNC(=O)N1CC2(C1)[C@H](c1ccccc1)[C@H](CO)N2C(=O)C1CCCC1	nt	-2.4	nt	1.4	-2.7	nt	nt	nt
CN(Cc1c(C(=O)N/N=C/c2ccc(O)cc2)nnn1-c1nonc1N)c1ccccc1	0.3	0.5	1.9*	-1.3	5.4	5.6	-0.027	i	FGF22 TSA=-0.1
C[C@H](CO)N1C[C@H](C)[C@@H](CN(C)Cc2ccncc2)Oc2ncc(C#CC3CCCC3)cc2C1=O	-1.6	8.1	-0.3	-18.0	4.4	nt	nt	nt
CCN1C(=O)C(CC(=O)Nc2ccc(F)cc2)N(Cc2ccc3c(c2)OCO3)C1=S (stereo not given)	-16.0	2.0	2.9*	2.4	-1.3	-4.1	-0.21	i	FGF22 TSA=0.0
COc1cccc(CNC(C)C(=O)Nc2ccc3c(c2)OCCO3)c1 (stereo not given)	-9.7	-0.3	0.0	nt	-4.3	-1.7	nt	nt
Cc1noc(C)c1NC(=O)Nc1ccc2c(c1)C(=O)N(C)[C@H]1CC[C@H](CC(=O)N[C@@H]3CCN(Cc4ccccc4)C3)O[C@@H]1CO2	4.9	7.1	1.8*	-6.1	1.1	nt	-0.025	i
C[C@@H]1CN([C@H](C)CO)C(=O)Cc2cc(NC(=O)C3CC3)ccc2O[C@H]1CN(C)S(=O)(=O)c1cn(C)cn1	2.8	0.0	1.3*	nt	-0.2	nt	0.106	i
COc1ccc(NS(=O)(=O)c2cccc(C(=O)NN=Cc3ccc(OC)c(O)c3)c2)cc1	-1.9	-1.4	33.9*	nt	4.1	-0.6	-0.189	i
COCC(=O)Nc1ccc2c(c1)OC[C@@H](C)N(C)C[C@H](C)[C@@H](OC)CN(C)C2=O	1.5	-1.7	30.7*	-9.6	-1.9	nt	0.094	i
Cc1cc(C)cc(NC(=S)Nc2ccc(Cl)c(Cl)c2)c1	29.9	3.1	0.8	-7.8	4.3	3.8	nt	nt
CCOC(=O)N1CCN(C(=O)C(=O)NNC(=O)COc2ccc(Cl)c(C)c2)CC1	-1.0	nt	nt	-3.7	nt	-1.8	nt	nt
C[C@H](CO)N1C[C@H](C)[C@@H](CN(C)Cc2ccc(C(F)(F)F)cc2)Oc2c(NS(=O)(=O)c3ccc(F)cc3)cccc2C1=O	1.0	2.4	-0.3	nt	-7.7	nt	nt	nt
CCCCNC(=O)c1onc(CSc2ccc(F)c(F)c2)c1C(=O)NCCCC	-7.8	-4.1	30.9*	12.9	3.3	2.6	0.026	6.27µM*
CO[C@H]1CN(C)C(=O)c2cc(NC(=O)c3cccc(F)c3)ccc2OC[C@H](C)NC[C@@H]1C	-11.1	-14.4	2.0*	0.0	-0.6	nt	0.095	i
COc1ccc2nc(NC(=O)c3ccccc3C(=O)O)sc2c1	-8.6	-1.2	0.0	-3.8	3.9	-11.9	nt	nt
Cc1cccc(C)c1NC(=O)Nc1ccc(S(N)(=O)=O)cc1	-10.2	-3.1	-0.2	-1.3	3.1	-7.8	nt	nt
COc1ccc(S(=O)(=O)Nc2ccc3c(c2)C(=O)N([C@@H](C)CO)C[C@H](C)[C@@H](CN(C)C(=O)NC2CCCCC2)O3)cc1	-5.1	-2.6	0.2	-15.1	-6.1	nt	nt	nt
SMILES	ARNT TACC3 PPI	MLL AF4-AF9 inh	FGF22 binding-1	FN deposit inh	ERp5 block	PDI inh	FGF22 binding-2	SYPRO no-protein	others
C[C@@H]1CCCCO[C@H](CN(C)Cc2ccc3c(c2)OCO3)[C@@H](C)CN([C@H](C)CO)C(=O)c2cc(NC(=O)Nc3ccc(C(F)(F)F)cc3)ccc2O1	30.0	6.4	-1.1	4.7	-3.6	nt	nt	nt
C[C@H]1CN([C@@H](C)CO)S(=O)(=O)c2ccc(C#Cc3ccccc3F)cc2O[C@H]1CN(C)C(=O)Cc1cccnc1	1.2	2.6	5.9*	3.3	-2.5	nt	0.09[42 µM]	i
O=c1c(O)c(-c2cc(O)c(O)c(O)c2)oc2cc(O)cc(O)c12	44.6	-1.8	1.5*	-1.0	4.8	-1.5	0.121	i
O=C(Nc1nnc(C(F)(F)F)s1)c1ccc(Br)s1	-3.0	-1.4	2.0*	-2.9	-0.4	5.8	-0.072	i
C=CCN1C=C(C(C)=O)C(=O)CC1	-3.0	-4.8	-0.5	4.2	5.2	1.4	nt	nt
O=C(O)Cn1cc(/C=N/NC(=O)c2cc3cc(Br)ccc3o2)c2ccccc21	19.1	-13.2	1.4*	1.1	-8.1	-5.8	-0.036	i
COc1ccc(CN2CCN(C(=O)c3cccc4ccccc34)CC2)cc1OC	1.6	-20.5	-0.1	-3.2	-4.7	0.2	nt	nt
C/C=C/c1ccc2c(c1)O[C@@H](CN(C)C(=O)C1CCOCC1)[C@@H](C)CN([C@@H](C)CO)S2(=O)=O	-6.7	-0.5	0.0	-1.2	3.0	nt	nt	nt
O=C(O)/C=C/c1cccc(NC(=O)Nc2ccc([N+](=O)[O-])cc2)c1	4.9	1.7	1.6*	-1.6	0.2	-4.2	0.077	i
CCN(C)Cc1c(C(=O)N2CCc3ccccc3C2)nc2ccc(Cl)cn12	nt	1.5	0.1	-6.8	-3.4	-1.3	nt	nt

Compound activity as filed in PubChem.
